Tests used:
[1] = melting temperature; fluorescence melt of hairpins on a sequencing array, two-state fit, raised by 9.35 °C to match UV melts; conditions: sodium 0.088 M
In short: (§1)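 Folding enthalpy and melting temperature were estimated with bootstrapped two-state fits and combined across four replicates by inverse-variance weighting, with fitted temperatures raised by 9.35 °C to match UV melts. The data were Cy3 fluorescence of library hairpins, with annealed Cy3 and quencher oligos, on a sequenced MiSeq flow cell in 50 mM Na-HEPES pH 8.0, 25 mM NaCl, imaged in 2.5 °C steps up to 60 °C and normalised to pre-quench Cy3 and control constructs.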

[2] = folding enthalpy; higher = less favourable; fluorescence melt of hairpins on a sequencing array, two-state fit; conditions: sodium 0.088 M
In short: as §1

GATCGAAGGGTCGATC ((((((....))))))
Tm [1]: 50.6 °C
folding enthalpy [2]: -31.6 kcal/mol

GATCGAATAATCGATC ((((((....))))))
Tm [1]: 47.6 °C
folding enthalpy [2]: -30.8 kcal/mol

GATCGAATACTCGATC ((((((....))))))
Tm [1]: 49.9 °C
folding enthalpy [2]: -37.5 kcal/mol

GATCGAATCATCGATC ((((((....))))))
Tm [1]: 51.9 °C
folding enthalpy [2]: -35.7 kcal/mol

GATCGAATGATCGATC ((((((....))))))
Tm [1]: 51.7 °C
folding enthalpy [2]: -19.6 kcal/mol

GATCGAATGCTCGATC ((((((....))))))
Tm [1]: 49.9 °C
folding enthalpy [2]: -49.6 kcal/mol

GATCGAATGTTCGATC ((((((....))))))
Tm [1]: 52.5 °C
folding enthalpy [2]: -42.5 kcal/mol

GATCGACAAATCGATC ((((((....))))))
Tm [1]: 48.1 °C
folding enthalpy [2]: -31.2 kcal/mol

GATCGACAGGTCGATC ((((((....))))))
Tm [1]: 60.3 °C
folding enthalpy [2]: -39.1 kcal/mol

GATCGACATTCGATC ((((((...))))))
Tm [1]: 49.9 °C
folding enthalpy [2]: -36.1 kcal/mol

GATCGACATTTCGATC ((((((....))))))
Tm [1]: 50.8 °C
folding enthalpy [2]: -38.6 kcal/mol

GATCGACCCATCGATC ((((((....))))))
Tm [1]: 51.5 °C
folding enthalpy [2]: -44.4 kcal/mol

GATCGACCTGTCGATC ((((((....))))))
Tm [1]: 65 °C
folding enthalpy [2]: -40.3 kcal/mol

GATCGACCTTTCGATC ((((((....))))))
Tm [1]: 50.6 °C
folding enthalpy [2]: -42.9 kcal/mol

GATCGACGAAAGTCCATC (((.(((....))).)))
Tm [1]: 30 °C
folding enthalpy [2]: -15.5 kcal/mol

GATCGACGAAAGTCTATC (((.(((....))).)))
Tm [1]: 37.1 °C
folding enthalpy [2]: -26.8 kcal/mol

GATCGACGAATCGATC ((((((....))))))
Tm [1]: 49 °C
folding enthalpy [2]: -33.7 kcal/mol

GATCGACGATTCGATC ((((((....))))))
Tm [1]: 49.4 °C
folding enthalpy [2]: -37.1 kcal/mol

GATCGACGCATCGATC ((((((....))))))
Tm [1]: 52.6 °C
folding enthalpy [2]: -32.6 kcal/mol

GATCGACGCCTCGATC ((((((....))))))
Tm [1]: 51.6 °C
folding enthalpy [2]: -43.6 kcal/mol

GATCGACGTTCGATC ((((((...))))))
Tm [1]: 50 °C
folding enthalpy [2]: -40.8 kcal/mol

GATCGACTCTCGATC ((((((...))))))
Tm [1]: 50.9 °C
folding enthalpy [2]: -40.6 kcal/mol

GATCGACTGATCGATC ((((((....))))))
Tm [1]: 50.9 °C
folding enthalpy [2]: -30.5 kcal/mol

GATCGACTTTTCGATC ((((((....))))))
Tm [1]: 51.6 °C
folding enthalpy [2]: -35.1 kcal/mol

GATCGAGAATCGATC ((((((...))))))
Tm [1]: 59.5 °C
folding enthalpy [2]: -39.8 kcal/mol

GATCGAGACTCGATC ((((((...))))))
Tm [1]: 52.9 °C
folding enthalpy [2]: -37.1 kcal/mol

GATCGAGCATTCGATC ((((((....))))))
Tm [1]: 58.2 °C
folding enthalpy [2]: -42.6 kcal/mol

GATCGAGCCGTCGATC ((((((....))))))
Tm [1]: 54.4 °C
folding enthalpy [2]: -34.8 kcal/mol

GATCGAGCTCTCGATC ((((((....))))))
Tm [1]: 55.2 °C
folding enthalpy [2]: -39.1 kcal/mol

GATCGAGGAAACTTGATC ((((.((....)).))))
Tm [1]: 44.3 °C
folding enthalpy [2]: -28.7 kcal/mol

GATCGAGGGATCGATC ((((((....))))))
Tm [1]: 53.4 °C
folding enthalpy [2]: -34.2 kcal/mol

GATCGAGGGCTCGATC ((((((....))))))
Tm [1]: 53.5 °C
folding enthalpy [2]: -46.3 kcal/mol

GATCGAGGGTTCGATC ((((((....))))))
Tm [1]: 50.9 °C
folding enthalpy [2]: -36.9 kcal/mol

GATCGAGGTTTCGATC ((((((....))))))
Tm [1]: 53.2 °C
folding enthalpy [2]: -44.7 kcal/mol

GATCGAGTGATCGATC ((((((....))))))
Tm [1]: 55.3 °C
folding enthalpy [2]: -40.1 kcal/mol

GATCGAGTTATCGATC ((((((....))))))
Tm [1]: 58.6 °C
folding enthalpy [2]: -41.7 kcal/mol

GATCGATAATTCGATC ((((((....))))))
Tm [1]: 51.2 °C
folding enthalpy [2]: -39.6 kcal/mol

GATCGATACATCGATC ((((((....))))))
Tm [1]: 55.9 °C
folding enthalpy [2]: -46.2 kcal/mol

GATCGATACCTCGATC ((((((....))))))
Tm [1]: 53.1 °C
folding enthalpy [2]: -35.1 kcal/mol

GATCGATACGTCGATC ((((((....))))))
Tm [1]: 54.5 °C
folding enthalpy [2]: -38.6 kcal/mol

GATCGATACTTCGATC ((((((....))))))
Tm [1]: 53 °C
folding enthalpy [2]: -57.9 kcal/mol

GATCGATCCATCGATC ((((((....))))))
Tm [1]: 56.7 °C
folding enthalpy [2]: -49.1 kcal/mol

GATCGATCGCTCGATC ((((((....))))))
Tm [1]: 52.4 °C
folding enthalpy [2]: -37.3 kcal/mol

GATCGATGAGTCGATC ((((((....))))))
Tm [1]: 55.5 °C
folding enthalpy [2]: -41.6 kcal/mol

GATCGATGCTCGATC ((((((...))))))
Tm [1]: 51.8 °C
folding enthalpy [2]: -37 kcal/mol

GATCGATGCTTCGATC ((((((....))))))
Tm [1]: 54.9 °C
folding enthalpy [2]: -41.9 kcal/mol

GATCGATTAATCGATC ((((((....))))))
Tm [1]: 55.9 °C
folding enthalpy [2]: -43.9 kcal/mol

GATCGATTAGTCGATC ((((((....))))))
Tm [1]: 53.2 °C
folding enthalpy [2]: -54.5 kcal/mol

GATCGATTCCTCGATC ((((((....))))))
Tm [1]: 52.3 °C
folding enthalpy [2]: -41.2 kcal/mol

GATCGATTCTTCGATC ((((((....))))))
Tm [1]: 56.9 °C
folding enthalpy [2]: -36.8 kcal/mol

GATCGATTTCTCGATC ((((((....))))))
Tm [1]: 52.5 °C
folding enthalpy [2]: -36.4 kcal/mol

GATCGATTTTTCGATC ((((((....))))))
Tm [1]: 54.7 °C
folding enthalpy [2]: -44.3 kcal/mol

GATCGCAAAAGCGATC ((((((....))))))
Tm [1]: 61.9 °C
folding enthalpy [2]: -29.1 kcal/mol

GATCGCAAAGGCGATC ((((((....))))))
Tm [1]: 63.9 °C
folding enthalpy [2]: -41.9 kcal/mol

GATCGCAACAGCGATC ((((((....))))))
Tm [1]: 69.1 °C
folding enthalpy [2]: -35.4 kcal/mol

GATCGCACAAGCGATC ((((((....))))))
Tm [1]: 69.3 °C
folding enthalpy [2]: -37 kcal/mol

GATCGCACATGCGATC ((((((....))))))
Tm [1]: 68.3 °C
folding enthalpy [2]: -39.8 kcal/mol

GATCGCACCAGCGATC ((((((....))))))
Tm [1]: 69.3 °C
folding enthalpy [2]: -31.2 kcal/mol

GATCGCACCTGCGATC ((((((....))))))
Tm [1]: 69.2 °C
folding enthalpy [2]: -32.3 kcal/mol

GATCGCACGAAAGTGATC (((..(((....))))))
Tm [1]: 36.4 °C
folding enthalpy [2]: -16.3 kcal/mol

GATCGCAGAGGCGATC ((((((....))))))
Tm [1]: 66.8 °C
folding enthalpy [2]: -35.8 kcal/mol

GATCGCAGGGGCGATC ((((((....))))))
Tm [1]: 67.5 °C
folding enthalpy [2]: -34.1 kcal/mol

GATCGCAGGTGCGATC ((((((....))))))
Tm [1]: 68.4 °C
folding enthalpy [2]: -39.8 kcal/mol

GATCGCAGTGCGATC ((((((...))))))
Tm [1]: 67.6 °C
folding enthalpy [2]: -30.1 kcal/mol

GATCGCAGTGGCGATC ((((((....))))))
Tm [1]: 67.5 °C
folding enthalpy [2]: -31.5 kcal/mol

GATCGCATACGCGATC ((((((....))))))
Tm [1]: 69.3 °C
folding enthalpy [2]: -36.1 kcal/mol

GATCGCATCGGCGATC ((((((....))))))
Tm [1]: 68.8 °C
folding enthalpy [2]: -33.6 kcal/mol

GATCGCATGGGCGATC ((((((....))))))
Tm [1]: 68.5 °C
folding enthalpy [2]: -40.5 kcal/mol

GATCGCATGTGCGATC ((((((....))))))
Tm [1]: 68.3 °C
folding enthalpy [2]: -37.8 kcal/mol

GATCGCCACCGCGATC ((((((....))))))
Tm [1]: 67.1 °C
folding enthalpy [2]: -40.2 kcal/mol

GATCGCCAGCGCGATC ((((((....))))))
Tm [1]: 63.7 °C
folding enthalpy [2]: -33.3 kcal/mol

GATCGCCCACGCGATC ((((((....))))))
Tm [1]: 68.1 °C
folding enthalpy [2]: -35 kcal/mol

GATCGCCCCGGCGATC ((((((....))))))
Tm [1]: 69.2 °C
folding enthalpy [2]: -33 kcal/mol

GATCGCCCTTGCGATC ((((((....))))))
Tm [1]: 66.9 °C
folding enthalpy [2]: -29.8 kcal/mol

GATCGCCTAGCGATC ((((((...))))))
Tm [1]: 68.6 °C
folding enthalpy [2]: -30.6 kcal/mol

GATCGCCTTCGCGATC ((((((....))))))
Tm [1]: 68.4 °C
folding enthalpy [2]: -41 kcal/mol

GATCGCGAAAGCGAAATC ((((((....)))..)))
Tm [1]: 37.2 °C
folding enthalpy [2]: -9.22 kcal/mol

GATCGCGAAAGCGCAATC ((((((....)))..)))
Tm [1]: 23.1 °C
folding enthalpy [2]: -7.96 kcal/mol

GATCGCGAGCGCGATC ((((((....))))))
Tm [1]: 67.2 °C
folding enthalpy [2]: -35.4 kcal/mol

GATCGCGCGAAAGCGATC (((..(((....))))))
Tm [1]: 60.1 °C
folding enthalpy [2]: -25.8 kcal/mol

GATCGCGGAAACGCGACC (.(((((....))))).)
Tm [1]: 49.2 °C
folding enthalpy [2]: -10.5 kcal/mol

GATCGCTACCGCGATC ((((((....))))))
Tm [1]: 68.2 °C
folding enthalpy [2]: -35.1 kcal/mol

GATCGCTAGTGCGATC ((((((....))))))
Tm [1]: 67 °C
folding enthalpy [2]: -35.2 kcal/mol

GATCGCTATGGCGATC ((((((....))))))
Tm [1]: 69.1 °C
folding enthalpy [2]: -30.2 kcal/mol

GATCGCTCGCGCGATC ((((((....))))))
Tm [1]: 67.4 °C
folding enthalpy [2]: -31.7 kcal/mol

GATCGCTCTCGCGATC ((((((....))))))
Tm [1]: 67.6 °C
folding enthalpy [2]: -34.2 kcal/mol

GATCGCTCTTGCGATC ((((((....))))))
Tm [1]: 68 °C
folding enthalpy [2]: -38.9 kcal/mol

GATCGCTGATGCGATC ((((((....))))))
Tm [1]: 67.2 °C
folding enthalpy [2]: -34.8 kcal/mol

GATCGCTGGCGCGATC ((((((....))))))
Tm [1]: 65.9 °C
folding enthalpy [2]: -35.7 kcal/mol

GATCGCTGGGCGATC ((((((...))))))
Tm [1]: 68.8 °C
folding enthalpy [2]: -35.6 kcal/mol

GATCGCTGGGGCGATC ((((((....))))))
Tm [1]: 69.1 °C
folding enthalpy [2]: -32.2 kcal/mol

GATCGCTGTTGCGATC ((((((....))))))
Tm [1]: 67.8 °C
folding enthalpy [2]: -28.7 kcal/mol

GATCGCTTCGGCGATC ((((((....))))))
Tm [1]: 67.6 °C
folding enthalpy [2]: -35.6 kcal/mol

GATCGCTTGAGCGATC ((((((....))))))
Tm [1]: 67.6 °C
folding enthalpy [2]: -27.6 kcal/mol

GATCGCTTGGCGATC ((((((...))))))
Tm [1]: 68.8 °C
folding enthalpy [2]: -41.3 kcal/mol

Reference: the array DNA melting data of Ke et al. (doi:10.1101/2024.01.08.574731)
